Experimental data published in publication PMC7115534 (Peptides, 2009).
pEC50: −log10 of the molar value. Values after ≈ are worked out from the molar mass of the structure shown. Read-outs that look alike come from different tables or passages of the source. Where a SMILES comes first, the peptide text is derived from it. The star is where a group is joined. Cbz = O=C(OCc1ccccc1)*; CH2F = FC*

Assays:
[1] = test system: Clematis montana lectin (CML); test: Hemagglutination inhibition assay; type: biochemical
Summary of the method: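 Sugars were serially diluted 2-fold and mixed with an equal volume of lectin at 8 hemagglutination units. After 30 min at room temperature, 2% rabbit erythrocyte suspension was added in U-bottom wells. Plates were read after 1 h. The endpoint was the minimum sugar concentration in the final mixture giving complete inhibition; lectin dilutions were made in 0.15 M NaCl.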

Influenza B = test: Anti-influenza B activity in MDCK cells; type: cell-based; details: Influenza B virus
MDCK cells = details: microscopic alteration of cell morphology
in vitro = details: dog
L929 cells = test: Effect of carbohydrates and caspase inhibitors on CML-induced L929 cell death; type: cell-based, murine; details: 24 h; for effect of carbohydrate pre-incubation on CML-induced L929 cell death: 1 pM CML pre-incubated with sugar at 37 °C for 30 min, MTT; for effect of caspase inhibitor on CML-induced L929 apoptosis: 20 μM, 1 h prior to CML
Summary of the method: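 Murine L929 fibroblasts in DMEM with 10% FBS and nonessential amino acids at 37 °C, 5% CO2, were seeded at 1 × 10^5 cells/well for 24 h. Caspase inhibitors (pan-caspase z-VAD-fmk, caspase-3 z-DEVD-fmk, caspase-8 z-IETD-fmk; 20 μmol/l) were added 1 h before lectin, then cells were incubated 24 h. MTT was read at 490 nm as % growth inhibition versus control and blank; n = 5.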

Reovirus-1 = test: Antiviral activity in Vero cells, reovirus-1; type: cell-based; details: read-out: EC50 Reovirus-1
Sindbis virus = test: Antiviral activity in Vero cells, Sindbis virus; type: cell-based; details: read-out: EC50 Sindbis virus
Vero cells = details: microscopic alteration of cell morphology
HIV-1 (IIIB) = details: CEM cells; cited from earlier work
HIV-2 (strain ROD) = details: CEM cells; cited from earlier work
Para-influenza-3 virus = test: Antiviral activity in Vero cells, para-influenza-3; type: cell-based; details: read-out: EC50 Para-influenza-3 virus
Punta Toro virus = test: Antiviral activity in Vero cells, Punta Toro virus; type: cell-based; details: read-out: EC50 Punta Toro virus
[2] = read-out: Antiviral EC50 Influenza B MTS
[3] = read-out: Antiviral EC50 Influenza B Visual CPE Score

## OC[C@H]1O[C@H](O[C@@H]2C(O)O[C@H](CO)[C@@H](O)[C@@H]2O)[C@@H](O)[C@@H](O)[C@@H]1O (stereo partly drawn) [Man-a(1,2)-Man]
[1]
  inhibition of CML agglutination of rabbit erythrocytes (in words): slightly inhibitory

## NC12CC3CC(CC(C3)C1)C2 [Amantadine]
Influenza B; [2]
  pEC50: < 3.00
Influenza B; [3]
  pEC50: < 3.00
MDCK cells
  Cytotoxicity Minimum cytotoxic concentration: >1000 µM
In vitro
  CC50: > 1000 µM

## OC[C@H]1O[C@H](OC[C@H]2OC(O)[C@@H](O)[C@@H](O)[C@@H]2O)[C@@H](O)[C@@H](O)[C@@H]1O (stereo partly drawn) [Man-a(1,6)-Man]
[1]
  inhibition of CML agglutination of rabbit erythrocytes (in words): slightly inhibitory
L929 cells
  effect of carbohydrate pre-incubation on CML-induced L929 cell death: slightly more effective inhibitor than Man-a(1,3:1,6)-mannotriose

## CC(N)C12CC3CC(CC(C3)C1)C2 (stereo not drawn) [Rimantadine]
Influenza B; [2]
  pEC50: < 3.70
Influenza B; [3]
  pEC50: < 3.70
MDCK cells
  Cytotoxicity Minimum cytotoxic concentration: 1000 µM
In vitro
  CC50: 525 µM

## thyroglobulin: a glycoprotein
[1]
  inhibition of CML agglutination of rabbit erythrocytes (in words): inhibited the agglutination

## OC[C@H]1O[C@H](O[C@H]2[C@H](O)[C@@H](CO)OC(O)[C@H]2O)[C@@H](O)[C@@H](O)[C@@H]1O (stereo partly drawn) [Man-a(1,3)-Man]
[1]
  inhibition of CML agglutination of rabbit erythrocytes (in words): slightly inhibitory

## NC(=O)c1ncn([C@@H]2O[C@H](CO)[C@@H](O)[C@H]2O)n1 [Ribavirin]
Influenza B; [2]
  pEC50: 5.37
Influenza B; [3]
  pEC50: 5.05
Reovirus-1
  pEC50: 3.60
Sindbis virus
  pEC50: < 3.60
MDCK cells
  Cytotoxicity Minimum cytotoxic concentration: >100 µM
Vero cells
  Minimum cytotoxic concentration: >250 µM

## COC(=O)C[C@H](NC(=O)[C@H](C)NC(=O)[C@@H](NC(=O)OCc1ccccc1)C(C)C)C(=O)CF [z-VAD-fmk] (Cbz-Val-Ala-Asp(OMe)-CH2F)
L929 cells
  effect of caspase inhibitor on CML-induced L929 apoptosis: partially blocked apoptosis

## Scilla campanulata agglutinin [SCA]
HIV-1 (IIIB)
  EC50 HIV-1: 4.6 µg/mL
HIV-2 (strain ROD)
  EC50 HIV-2: 8 µg/mL

## Galanthus nivalis agglutinin [GNA]
HIV-1 (IIIB)
  EC50 HIV-1: 0.92 µg/mL
HIV-2 (strain ROD)
  EC50 HIV-2: 0.78 µg/mL

## Lycoris radiate agglutinin [LRA]
HIV-1 (IIIB)
  EC50 HIV-1: 0.79 µg/mL
HIV-2 (strain ROD)
  EC50 HIV-2: 0.59 µg/mL

## CCC(CC)O[C@@H]1C=C(C(=O)O)C[C@H](N)[C@H]1NC(C)=O [Oseltamivir Carboxylate]
Influenza B; [2]
  pEC50: 4.82
Influenza B; [3]
  pEC50: 5.10
MDCK cells
  Cytotoxicity Minimum cytotoxic concentration: >100 µM
In vitro
  CC50: > 100 µM

## Nc1ncnc2c1ncn2C[C@H](O)CO [(S)-DHPA]
Para-influenza-3 virus
  pEC50: < 3.60
Reovirus-1
  pEC50: < 3.60
Sindbis virus
  pEC50: < 3.60
Punta Toro virus
  pEC50: < 3.60
Vero cells
  Minimum cytotoxic concentration: >250 µM

## CC[C@H](C)[C@H](NC(=O)OCc1ccccc1)C(=O)N[C@@H](CCC(=O)OC)C(=O)N[C@H](C(=O)N[C@@H](CC(=O)OC)C(=O)CF)[C@@H](C)O [z-IETD-fmk] (Cbz-IE(OMe)TD(OMe)-CH2F)
L929 cells
  effect of caspase inhibitor on CML-induced L929 apoptosis: partially blocked apoptosis

## COC(=O)CC[C@H](NC(=O)[C@H](CC(=O)OC)NC(=O)OCc1ccccc1)C(=O)N[C@H](C(=O)N[C@@H](CC(=O)OC)C(=O)CF)C(C)C [z-DEVD-fmk]
L929 cells
  effect of caspase inhibitor on CML-induced L929 apoptosis: partially blocked apoptosis

## OC[C@H]1O[C@H](OC[C@H]2OC(O)[C@@H](O)[C@@H](O[C@H]3O[C@H](CO)[C@@H](O)[C@H](O)[C@@H]3O)[C@@H]2O)[C@@H](O)[C@@H](O)[C@@H]1O (stereo partly drawn) [Man-a(1,3:1,6)-mannotriose]
[1]; complete inhibition of 8 hemagglutination units of CML, rabbit erythrocytes
  Minimum inhibitory concentration (MIC): 2500 µM (≈ 1260 µg/mL)
L929 cells
  effect of carbohydrate pre-incubation on CML-induced L929 cell death: the cell inhibitory ratio was abruptly decreased
